Reference: publication PMC6996566 (ChemistryOpen, 2019)
Like-named read-outs stand apart in the source and are kept apart here.

Experiments:
Type in all cases: cell-based, human
Hela = experiment: In vitro anti‐proliferative assay; details: read-out: Hela (IC50); MTT, 48 h treatment; mean of triplicate determinations
Method in brief: (§1)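 MTT assay: 5×10³ cells per well settled 24 h, then exposed to a concentration series of test compound or DMSO for 48 h. Medium replaced with fresh medium containing 10% MTT (5 mg/mL in PBS) for 4 h at 37 °C. Formazan dissolved in DMSO, absorbance read at 570 nm. Inhibition % = (OD DMSO − OD compound)/(OD DMSO − OD blank)×100, giving IC50.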

A2780 = experiment: In vitro anti‐proliferative assay; details: read-out: A2780 (IC50); MTT, 48 h treatment; mean of triplicate determinations
Method in brief: as §1

HUVEC = experiment: In vitro anti‐proliferative assay
Method in brief: as §1

A2780 cells = experiment: Nitrite measurement in vitro; details: 100 μM compound, 150 min, Griess reagent
Method in brief: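 A2780 cells (1×10⁷ per 10 cm dish) were exposed to 100 μM test compound for 150 min, then harvested and lysed in RIPA buffer for 30 min on ice. Lysates were mixed with Griess reagent for 30 min in the dark and read at 540 nm. Nitrite was quantified against a sodium nitrite standard curve, with diluent-treated cells as background. Mean ± SD of three independent experiments.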

Row | Molecule | IC50 (Hela) | IC50 (A2780) | IC50 (HUVEC; read-out: HUVEC (IC50), MTT, 48 h treatment, mean of triplicate determinations) | intracellular NO production, presented as nitrite in the cell lysates (A2780 cells) | IC50 (HUVEC; Homo sapiens, HUVEC, 48 h, read-out: HUVEC (IC50, μM))
1 | 3‐Phenylsulfonyl‐4‐hydroxylethoxyl‐1,2,5‐oxadiazole 2‐Oxide [compound 21] | 3050 nM | 1920 nM | 1.48 µM |  | 
2 | COc1cc2c(cc1O)CC[C@@H]1[C@@H]2CC[C@]2(C)[C@@H](O)CC[C@@H]12 [compound 3, 2‐methoxyestradiol] |  |  |  | hardly detected | 1.35 µM
